Screening results deposited in PubChem by Broad Institute.
Rows were chosen to be rich in hits. Some 2.9% of all compounds tested hit in one or more screens of this group.
S100A4 MyoIIA – inhibitors of S100A4-myosin IIA peptide binding, primary screen, biochemical, fluorescence polarization, TAMRA-MyoIIA peptide | Protein S100-A4 (Homo sapiens), P26447 | inhibition, % at 10.7 µM | actives 0.14% (n = 360,000);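 active = mean inhibition of at least 70% across replicates, with every replicate also reaching that level; inconclusive = mean inhibition reaches 70% but some replicates fall short; inactive = mean inhibition below 70%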
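incubation = readout 5 min after mixing, signal stable up to 60 min | system = S100A4 monomer protein | buffer or medium = HEPES pH 7.2 with CaCl2, KCl, NaCl, DTT, Triton | benchmarks = neutral control DMSO, positive control TFP | also added = fluorescent myosin IIA peptide, 5 nM | compound dosing = one concentration per compound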
SIRT5 block – SIRT5 desuccinylase inhibitors, primary screen, biochemical, fluorescence imaging, single point, set 5; Purified SirT5, succinyl-peptide AMC, trypsin-coupled fluorescence; NAD-dependent protein deacylase sirtuin-5, mitochondrial (Homo sapiens), Q9NXA8; AID 652115, 2013; actives 1.1% (n = 330,000); inhibition, % at 15 µM; in the data active = inhibition above about 15%; inconclusive = no clear call, values can overlap the other calls
CAL PDZ FP-1 – CAL PDZ peptide-binding inhibitors, primary screen, biochemical, fluorescence polarization, Cer-tagged CAL PDZ, HTS | purified CAL PDZ, TMR-peptide fluorescence polarization, 1 h | inhibition, % at 20 µM | actives 0.02% (n = 330,000);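 active = highest replicate inhibition of at least 40%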
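Assay system – tagged CAL PDZ protein CerCALP, purified · Timing – 1 h at RT · Compound – single point, 20 µM · Measured by – fluorescence polarization from S- and P-plane intensities, G-factor corrected · Evaluation – inhibition from polarization loss · Probe or stimulus – TMR reporter peptide T*-PRC34 · Buffer or medium – pH 7.4 phosphate-saline buffer, reducing agent, detergent, IgG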
CAL PDZ FP-2 – untagged CAL PDZ binding inhibitors, primary screen, biochemical, fluorescence polarization, HTS; Golgi-associated PDZ and coiled-coil motif-containing protein (Homo sapiens), Q9HD26; purified CAL PDZ, TMR-peptide fluorescence polarization, 1 h; inhibition, % at 24.9 µM; actives 0.92% (n = 300,000);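 active = mean inhibition of at least 30% with at least half of replicates also reaching 30%; inconclusive = no clear call, values can overlap the other calls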
ERAP1 HTS inh – human ERAP1 aminopeptidase inhibitors, primary screen, biochemical, single point, plate reader; Endoplasmic reticulum aminopeptidase 1 (Homo sapiens), Q9NZ08; recombinant ERAP1, Leu-AMC fluorescence, 60 min; inhibition, % at 10.7 µM; actives 0.15% (n = 340,000);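 active = mean replicate inhibition of at least 30%, or all replicates individually reaching that 30% level; inactive = mean below 30% and not every replicate reaching it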
Target sequence (Q9NZ08 whole entry, looked up): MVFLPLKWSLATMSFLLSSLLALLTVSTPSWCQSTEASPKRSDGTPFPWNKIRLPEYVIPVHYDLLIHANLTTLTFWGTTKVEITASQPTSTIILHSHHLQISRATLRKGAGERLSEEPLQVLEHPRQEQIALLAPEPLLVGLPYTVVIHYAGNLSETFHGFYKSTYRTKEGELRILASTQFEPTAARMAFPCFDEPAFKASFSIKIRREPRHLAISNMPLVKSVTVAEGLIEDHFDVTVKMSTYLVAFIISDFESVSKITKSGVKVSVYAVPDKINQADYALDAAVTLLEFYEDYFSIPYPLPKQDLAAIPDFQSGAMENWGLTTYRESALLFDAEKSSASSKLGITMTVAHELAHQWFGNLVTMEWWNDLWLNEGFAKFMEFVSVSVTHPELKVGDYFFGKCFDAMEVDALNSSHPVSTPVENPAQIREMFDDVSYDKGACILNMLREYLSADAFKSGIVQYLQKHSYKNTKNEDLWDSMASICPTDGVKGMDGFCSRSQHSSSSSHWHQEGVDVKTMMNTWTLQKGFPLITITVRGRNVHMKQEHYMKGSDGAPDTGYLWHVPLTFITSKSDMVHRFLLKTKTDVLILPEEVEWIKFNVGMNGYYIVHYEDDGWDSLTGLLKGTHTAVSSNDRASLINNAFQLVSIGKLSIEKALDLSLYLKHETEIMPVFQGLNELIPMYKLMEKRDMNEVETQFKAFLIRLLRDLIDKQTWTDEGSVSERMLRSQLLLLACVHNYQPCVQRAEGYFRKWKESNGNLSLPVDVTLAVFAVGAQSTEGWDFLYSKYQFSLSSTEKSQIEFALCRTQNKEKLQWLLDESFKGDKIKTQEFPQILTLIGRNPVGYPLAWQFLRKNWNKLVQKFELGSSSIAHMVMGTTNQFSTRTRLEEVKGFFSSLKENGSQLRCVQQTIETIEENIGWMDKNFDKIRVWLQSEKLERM
DENV2 CPE rescue – inhibitors of DENV2 cytopathic effect, primary screen, cell-based, plate reader, single concentration; AID 651640, 2012; CPE inhibition, % at 9.99 µM; actives 1.7% (n = 350,000); DENV2-infected cells, cytopathic effect rescue; in the data active = CPE inhibition above about 20%, passing the limit was not always enough; inconclusive = no clear call, values can overlap the other calls; tested in BHK-21 cells
Numbers stand for hits; - = inactive; ? = inconclusive; . = no result given; + = active, no number; ! = not confirmed by another sample.

SMILES	S100A4 MyoIIA	SIRT5 block	CAL PDZ FP-1	CAL PDZ FP-2	ERAP1 HTS inh	DENV2 CPE rescue
O=C(C[C@@H]1C[C@H]2c3cc(NS(=O)(=O)c4ccc(F)cc4)ccc3O[C@H]2[C@H](CO)O1)NC1CCCCC1	-	-	.	.	-	-
N#C[C@H]1[C@@H](c2ccccc2-c2ccccc2F)[C@@H](CO)N1C(=O)Cc1ccccc1	-	-	.	.	-	-
CCCCCCC(=O)Oc1cccc(C2=CC(=O)CC(C)(C)C2=O)c1	-	-	.	.	-	-
C[C@@H]1CN([C@H](C)CO)S(=O)(=O)c2ccc(C#Cc3ccccc3F)cc2O[C@@H]1CN(C)C(=O)Cc1ccccc1	-	20!	.	.	-	-
Cc1ccc(S(=O)(=O)N(C)C[C@H]2Oc3ccc(NC(=O)CCCN(C)C)cc3CC(=O)N([C@@H](C)CO)C[C@H]2C)cc1	-	-	.	.	-	43.0
CC1=NN(c2cccc(F)c2)C(=O)/C1=C/c1ccc(N(C)C)cc1	-	-	-	-	-	-
C[C@H]1CN([C@@H](C)CO)C(=O)c2cc(C#CC3CCCCC3)cnc2O[C@@H]1CN(C)S(=O)(=O)c1cccc(F)c1	-	27	.	.	-	-
Cc1ccccc1OCC(=O)Nc1cnn(CCCC(=O)O)c1	-	17	-	-	-	-
CCCCN(C(=O)CSc1nnc(-c2ccco2)o1)c1c(N)n(Cc2ccccc2)c(=O)[nH]c1=O	-	-	-	-	-	-
CC(=O)c1c(C)[nH]c(C(=O)COC(=O)c2c(-c3ccccc3)noc2C)c1C	-	.	-	64	-	-
C[C@@H]1CN([C@@H](C)CO)C(=O)c2cccc(NS(=O)(=O)c3ccccc3)c2O[C@@H]1CN(C)C(=O)Nc1cccc2ccccc12	-	-	.	.	-	.
CC(C)NC(=O)N(C)C[C@@H]1Oc2ccc(NC(=O)Cc3cn(C)c4ccccc34)cc2CC(=O)N([C@@H](C)CO)C[C@H]1C	-	-	.	.	-	-
CCOC(=O)Cc1nnc(NC(=O)CCc2ccccc2)s1	-	16.8	-	-	-	-
COc1ccc(-c2cnc3c(c2)C(=O)N([C@H](C)CO)C[C@H](C)[C@H](CN(C)C(=O)NC2CCCC2)O3)cc1	-	-	.	.	-	-
Cc1ccc(S(=O)(=O)Nc2ccc3c(c2)CC(=O)N([C@H](C)CO)C[C@H](C)[C@@H](CN(C)Cc2ccc(Cl)c(Cl)c2)O3)cc1	-	-	.	.	-	-
C[C@@H]1CN([C@H](C)CO)C(=O)c2cccc(NC(=O)NC3CCCCC3)c2O[C@@H]1CN(C)Cc1ccc(Oc2ccccc2)cc1	-	20	.	.	-	-
COc1ccc(NC(=O)N(C)C[C@H]2Oc3ccc(NC(=O)CCCCCC(=O)Nc4ccccc4N)cc3CC(=O)N([C@H](C)CO)C[C@H]2C)cc1	-	-	.	.	-	-
CC(NC(=O)/C(C#N)=C/c1ccc(OCC(=O)O)cc1)c1ccccc1 (stereo unspecified)	-	-	-	-	35.4	-
COc1ccc(S(=O)(=O)Nc2ccc3c(c2)C(=O)N([C@@H](C)CO)C[C@@H](C)[C@@H](CN(C)Cc2ccc(C(F)(F)F)cc2)OCCCC[C@@H](C)O3)cc1	-	22	.	.	-	-
CN(C)C(=O)[C@H]1[C@H](CO)[C@H]2Cn3c(ccc(-c4ccc(F)cc4)c3=O)[C@@H]1N2CCc1ccccc1	-	22	.	.	-	-
COC(=O)c1c(NC(=O)C2Cc3ccccc3C(=O)O2)sc2c1CCCC2 (stereo unspecified)	-	-	-	-	-	-
C[C@@H](NC(=O)C[C@H]1C=C[C@H](NS(=O)(=O)c2cccc(F)c2)[C@@H](CO)O1)c1ccccc1	-	-	.	.	-	-
O=C(Nc1ccc(S(=O)(=O)NCc2ccco2)cc1)c1ccc(F)cc1	-	-	-	-	-	?
COc1ccc(NC(=O)Nc2ccc3c(c2)C(=O)N([C@H](C)CO)C[C@H](C)[C@@H](CN(C)S(=O)(=O)c2cccs2)OCCCC[C@@H](C)O3)cc1	-	19	.	.	-	-
Cc1ccc(S(=O)(=O)Nc2ccc3c(c2)C(=O)N([C@H](C)CO)C[C@@H](C)[C@@H](CN(C)S(=O)(=O)c2ccc(C)cc2)O3)cc1	-	-	.	.	-	-
SMILES	S100A4 MyoIIA	SIRT5 block	CAL PDZ FP-1	CAL PDZ FP-2	ERAP1 HTS inh	DENV2 CPE rescue
C[C@@H]1CN([C@@H](C)CO)C(=O)Cc2cc(NC(=O)Cc3ccccc3)ccc2O[C@@H]1CN(C)Cc1ccccc1	-	-	.	.	-	-
CCOc1ccc(NN=C(C(=O)OC)C(=O)OC)c([N+](=O)[O-])c1	-	-	-	.	-	37
CN1C(=O)c2cc(NC(=O)Cc3cccs3)ccc2OC[C@H]2O[C@H](CC(=O)O)CC[C@@H]21	-	-	.	.	-	-
CCOC(=O)c1sc(CS(=O)(=O)c2ccc(Cl)cc2)nc1C	-	-	-	-	-	-
COc1ccc(NC(=O)Nc2ccc3c(c2)C(=O)N([C@H](C)CO)C[C@H](C)[C@H](CN(C)S(=O)(=O)c2ccc(Cl)cc2)OCCCC[C@@H](C)O3)cc1	-	-	.	.	-	?
CC(NC(=O)COc1ccccc1)C(=O)N1CCN(c2ccc(F)cc2)CC1 (stereo unspecified)	-	-	-	73	-	-
COC(=O)c1ccc(=O)c2nc3/c(=C/O)c(O)cc(=O)c3[nH]c12	-	20	-	-	-	42
CC(=O)NCCNc1nc(NCc2cccs2)nc2ccsc12	-	-	.	.	-	71
COc1cccc(C(=O)Oc2ccc(/C=N/NC(=O)c3ccncc3)cc2OC)c1	-	21	-	.	-	-
CCn1c(SCC(=O)N2CCCC(C)C2)nc2c1c(=O)n(C)c(=O)n2C (stereo unspecified)	-	-	-	+	-	-
CN(C)C(=O)c1cc2c(c(-c3cccc(-c4ccccc4)c3)n1)[C@H](CCO)N([S@@](=O)C(C)(C)C)C2	-	-	.	.	-	-
COc1ccc(C#Cc2ccc3c(c2)[C@H]2[C@H](CCN2C(=O)NC(C)C)[C@H](CO)N3C)cc1	-	-	.	.	-	-
C[C@@H]1CN([C@@H](C)CO)C(=O)c2cccc(N(C)C)c2O[C@@H]1CN(C)C(=O)Nc1ccc(F)cc1	-	-	.	.	-	-
O=C(COC(=O)c1cc(Cl)nc2ccccc12)c1ccc(Cl)cc1	-	-	-	.	-	63
CCCNC(=O)N1CC2(C1)[C@H](c1ccccc1)[C@H](CO)N2C(=O)C1CCCC1	-	-	.	.	-	-
